Source: ChEMBL document CHEMBL4706553, “Discovery of potent small molecule PROTACs targeting mutant EGFR” (Eur J Med Chem, 2020)
The source made the active and inactive calls.

How the values were obtained:
A-431 = assay: Antiproliferative activity against human A431 cells expressing wild type EGFR assessed as cell growth inhibition measured after 72 hrs by MTT assay; assay type: functional, cell-based; settings: A-431, 72 h
Summary of the method: (§1)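 Cells were seeded at 3000–8000/well and allowed 24 h, then exposed to serial compound concentrations for 72 h. MTT (5 mg/mL stock in PBS) was added for 4 h, supernatant removed and DMSO added. IC50, defined as 50% growth inhibition, was derived by nonlinear regression (log inhibitor vs response).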

HCC827 = assay: Antiproliferative activity against human HCC827 cells expressing EGFR del19 mutant assessed as cell growth inhibition measured after 72 hrs by MTT assay; assay type: functional, cell-based; settings: HCC827, 72 h
Summary of the method: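 HCC827 cells were kept in RPMI-1640 with 10% heat-inactivated FBS, 1% sodium pyruvate, 1% glutamine and 1% penicillin-streptomycin at 37 °C and 5% CO₂, seeded at 3000–8000/well and rested 24 h. Compounds were applied as a concentration series for 72 h. MTT (5 mg/mL stock in PBS) was given for 4 h, then medium was removed and DMSO added. IC50 came from nonlinear regression (log inhibitor vs response).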

NCI-H1975 = assay: Antiproliferative activity against human H1975 cells expressing EGFR L858R/T790M mutant assessed as cell growth inhibition measured after 72 hrs by MTT assay; assay type: functional, cell-based; settings: NCI-H1975, 72 h
Summary of the method: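 MTT assay on H1975 cells grown in RPMI-1640 with 10% heat-inactivated FBS and 1% penicillin-streptomycin at 37 °C and 5% CO₂. Cells were seeded at 3000–8000 per well and left 24 h, then exposed to a concentration series for 72 h. MTT (5 mg/mL stock in PBS) was added for 4 h, supernatant removed and formazan dissolved in DMSO. IC50 was fitted by nonlinear regression (log inhibitor vs response).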

HepG2 = assay: Antiproliferative activity against human HepG2 cells expressing VEGFR2 assessed as cell growth inhibition measured after 72 hrs by MTT assay; assay type: functional, cell-based; settings: HepG2, 72 h; summary of the method: as §1
[1] = system: Protein cereblon/Epidermal growth factor receptor (Homo sapiens), P00533+Q96SW2 [UNDEFINED MUTATION]; assay: Protac activity at CRBN/EGFR del19 mutant in human HCC827 cells assessed as induction of EGFR degradation at 333 nM measured after 24 hrs by Western blot analysis; assay type: cell-based
Summary of the method: (§2)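 HCC827 cells seeded at 0.5–1 × 10⁶ per well, grown 24 h, then treated at the stated concentrations for 24 h. EGFR^del19 level by Western blot with anti-EGFR antibody and β-actin loading control.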

[2] = system: Protein cereblon/Epidermal growth factor receptor (Homo sapiens), P00533+Q96SW2 [UNDEFINED MUTATION]; assay: Protac activity at CRBN/EGFR del19 mutant in human HCC827 cells assessed as induction of EGFR degradation at 33 nM measured after 24 hrs by Western blot analysis; assay type: cell-based; summary of the method: as §2
[3] = system: von Hippel-Lindau disease tumor suppressor/Epidermal growth factor receptor (Homo sapiens), P00533+P40337 [UNDEFINED MUTATION]; assay: Protac activity at VHL/EGFR del19 mutant in human HCC827 cells assessed as induction of EGFR degradation at 33 to 333 nM measured after 24 hrs by Western blot analysis; assay type: cell-based; settings: dose 33-333 nM; summary of the method: as §2
Sequence of von Hippel-Lindau disease tumor suppressor/Epidermal growth factor receptor (Homo sapiens), P00533+P40337 [UNDEFINED MUTATION] (P00533 whole entry, looked up, stated change not applied): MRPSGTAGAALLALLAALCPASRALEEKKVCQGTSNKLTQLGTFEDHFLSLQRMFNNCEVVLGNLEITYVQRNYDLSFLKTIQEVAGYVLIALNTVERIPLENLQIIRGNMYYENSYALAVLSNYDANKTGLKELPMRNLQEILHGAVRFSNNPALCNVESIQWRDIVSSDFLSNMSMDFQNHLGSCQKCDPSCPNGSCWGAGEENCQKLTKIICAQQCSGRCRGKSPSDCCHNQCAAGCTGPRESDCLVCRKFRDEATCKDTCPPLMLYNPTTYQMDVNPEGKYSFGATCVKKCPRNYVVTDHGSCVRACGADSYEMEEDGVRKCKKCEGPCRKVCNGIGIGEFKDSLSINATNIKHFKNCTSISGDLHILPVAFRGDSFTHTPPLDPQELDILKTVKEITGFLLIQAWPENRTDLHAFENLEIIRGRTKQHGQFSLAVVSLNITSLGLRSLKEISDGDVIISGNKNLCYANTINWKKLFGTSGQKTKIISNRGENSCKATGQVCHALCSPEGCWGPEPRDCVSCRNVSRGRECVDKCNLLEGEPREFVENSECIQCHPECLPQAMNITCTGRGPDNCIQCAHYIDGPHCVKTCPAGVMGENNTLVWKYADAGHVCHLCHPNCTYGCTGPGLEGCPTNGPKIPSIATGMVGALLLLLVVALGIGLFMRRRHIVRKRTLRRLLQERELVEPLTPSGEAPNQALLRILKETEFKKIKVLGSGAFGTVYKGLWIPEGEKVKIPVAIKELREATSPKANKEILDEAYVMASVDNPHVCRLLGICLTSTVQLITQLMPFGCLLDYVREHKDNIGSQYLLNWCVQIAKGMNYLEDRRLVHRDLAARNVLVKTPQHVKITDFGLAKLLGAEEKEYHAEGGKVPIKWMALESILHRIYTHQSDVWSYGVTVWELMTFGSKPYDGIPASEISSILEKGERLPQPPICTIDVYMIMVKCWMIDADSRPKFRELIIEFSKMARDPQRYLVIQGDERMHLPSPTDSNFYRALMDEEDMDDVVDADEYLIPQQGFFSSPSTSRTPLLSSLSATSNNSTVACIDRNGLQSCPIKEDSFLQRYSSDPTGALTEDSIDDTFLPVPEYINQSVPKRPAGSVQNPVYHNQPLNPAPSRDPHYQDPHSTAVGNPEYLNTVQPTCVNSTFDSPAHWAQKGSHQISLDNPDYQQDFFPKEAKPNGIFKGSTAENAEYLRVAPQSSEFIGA
Sequence of von Hippel-Lindau disease tumor suppressor/Epidermal growth factor receptor (Homo sapiens), P00533+P40337 [UNDEFINED MUTATION] (P40337 whole entry, looked up, stated change not applied): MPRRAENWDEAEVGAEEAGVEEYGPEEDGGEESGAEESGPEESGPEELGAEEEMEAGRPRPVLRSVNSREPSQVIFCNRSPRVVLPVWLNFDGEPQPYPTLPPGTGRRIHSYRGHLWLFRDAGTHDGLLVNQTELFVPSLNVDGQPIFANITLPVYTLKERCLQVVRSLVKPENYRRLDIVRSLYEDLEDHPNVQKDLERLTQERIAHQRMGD

Sequence of Protein cereblon/Epidermal growth factor receptor (Homo sapiens), P00533+Q96SW2 [UNDEFINED MUTATION] (P00533 whole entry, looked up, stated change not applied): as the sequence (P00533 whole entry, looked up, stated change not applied) above
Sequence of Protein cereblon/Epidermal growth factor receptor (Homo sapiens), P00533+Q96SW2 [UNDEFINED MUTATION] (Q96SW2 whole entry, looked up, stated change not applied): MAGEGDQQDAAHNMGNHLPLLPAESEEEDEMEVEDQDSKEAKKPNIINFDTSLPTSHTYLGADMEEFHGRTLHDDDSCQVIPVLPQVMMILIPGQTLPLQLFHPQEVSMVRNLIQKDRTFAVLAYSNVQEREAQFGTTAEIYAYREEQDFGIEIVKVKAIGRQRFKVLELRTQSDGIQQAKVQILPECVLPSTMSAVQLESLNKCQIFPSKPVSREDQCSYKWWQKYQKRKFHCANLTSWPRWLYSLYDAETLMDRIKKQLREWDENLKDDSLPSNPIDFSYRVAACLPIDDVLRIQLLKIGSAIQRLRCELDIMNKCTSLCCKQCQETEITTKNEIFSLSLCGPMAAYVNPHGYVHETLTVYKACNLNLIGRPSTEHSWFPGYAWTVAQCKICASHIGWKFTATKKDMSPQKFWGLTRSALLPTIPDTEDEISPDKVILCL

Structure (SMILES) | IC50 (A-431) | IC50 (HCC827) | IC50 (NCI-H1975) | IC50 (HepG2) | Activity [1] | Activity [2] | Activity [3]
O=C1CCC(N2Cc3c(NC(=O)CCCCCCCN4CCN(c5ccc(Nc6ncc7nc(Nc8ccccc8)n(C8CCCC8)c7n6)cc5)CC4)cccc3C2=O)C(=O)N1 (stereo not given) | 240 nM | 2.61 nM | 3780 nM | > 5000 nM | inactive | Active | 
CN1CCN(c2ccc(Nc3ncc4nc(Nc5ccccc5)n(C5CCCC5)c4n3)cc2)CC1 | 163 nM | 0.82 nM | 430 nM | > 5000 nM |  |  | 
CN(CCOCCOCCOCCOCCN1CCN(c2ccc(Nc3ncc4nc(Nc5ccccc5)n(C5CCCC5)c4n3)cc2)CC1)CC(=O)Nc1cccc2c1CN(C1CCC(=O)NC1=O)C2=O (stereo not given) | 2720 nM | 2.83 nM | 3340 nM | > 5000 nM | inactive | Active | 
Cc1ncsc1-c1ccc(CNC(=O)[C@@H]2C[C@@H](O)CN2C(=O)[C@@H](NCCOCCOCCOCCN2CCN(c3ccc(Nc4ncc5nc(Nc6ccccc6)n(C6CCCC6)c5n4)cc3)CC2)C(C)(C)C)cc1 |  | 54.4 nM | 2100 nM | > 5000 nM |  |  | inactive
Cc1ncsc1-c1ccc(CNC(=O)[C@@H]2C[C@@H](O)CN2C(=O)[C@@H](NCCOCCOCCN2CCN(c3ccc(Nc4ncc5nc(Nc6ccccc6)n(C6CCCC6)c5n4)cc3)CC2)C(C)(C)C)cc1 |  | 53.5 nM | 1100 nM | > 5000 nM |  |  | inactive
O=C1CCC(N2Cc3c(NC(=O)CCCCCCN4CCN(c5ccc(Nc6ncc7nc(Nc8ccccc8)n(C8CCCC8)c7n6)cc5)CC4)cccc3C2=O)C(=O)N1 (stereo not given) | 220 nM | 1.41 nM | 9300 nM | > 5000 nM | inactive | Active | 
